How the values were obtained:
Assay type in all cases: functional
HOP-62 = assay: Cytotoxicity against human HOP62 cells assessed as cellular growth at 10 uM after 48 hrs by SRB assay
Outline: (§1)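 NCI60 single-dose screen of cells in RPMI 1640 with 5% FBS and 2 mM L-glutamine, preincubated 24 h at 37 °C, 5% CO₂. Cells were then exposed 48 h to compound added from DMSO stock. TCA-fixed, stained with 0.4% SRB in 1% acetic acid, dye solubilised in 10 mM Tris base and read at 515 nm. Growth is given as percent of untreated control.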

SK-MEL-2 = assay: Antitumor activity against human SK-MEL-2 cells after 48 hrs by SRB assay; settings: SK-MEL-2, 48 h
Outline: (§2)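 NCI60 panel cells grown in RPMI 1640 with 5% FBS and 2 mM L-glutamine, plated at 5000–40,000 cells/well and preincubated 24 h at 37 °C, 5% CO₂. Compound was added from DMSO at five concentrations, 10-fold or 1/2 log dilutions, then incubated 48 h.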

K562 = assay: Antitumor activity against human K562 cells after 48 hrs by SRB assay; settings: K562, 48 h
Outline: (§3)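 NCI60 panel in RPMI 1640 with 5% FBS and 2 mM L-glutamine. Cells were plated at 5000–40,000/well by doubling time, held 24 h, then time-zero plates were TCA-fixed. Five concentrations (10-fold or half-log dilutions of DMSO stocks) were applied for 48 h at 37 °C, 5% CO2. Cells were fixed with cold TCA (10% final adherent, 16% suspension) and stained with 0.4% SRB. Bound dye was dissolved in 10 mM Tris and read at 515 nm. GI50, TGI and LC50 were calculated per line.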

M14 = assay: Cytotoxicity against human M14 cells assessed as cellular growth at 10 uM after 48 hrs by SRB assay; outline: as §1
SF-268 [1] = assay: Antitumor activity against human SF268 cells after 48 hrs by SRB assay; settings: SF-268, 48 h; outline: as §3
SN12C = assay: Antitumor activity against human SN12C cells after 48 hrs by SRB assay; outline: as §2
SF-268 [2] = assay: Cytotoxicity against human SF268 cells assessed as cellular growth at 10 uM after 48 hrs by SRB assay
Outline: (§4)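 NCI-60 panel lines grown in RPMI 1640 with 5% FBS and 2 mM L-glutamine. Plated at 5000–40,000 cells/well and preincubated 24 h at 37 °C, 5% CO₂, with time-zero plates fixed in TCA. Compounds, dissolved in DMSO and diluted in medium, were applied for 48 h. Cells were TCA-fixed (10% final for adherent, 16% for suspension) and stained with 0.4% SRB in 1% acetic acid. Dye was solubilised in 10 mM Tris base and read at 515 nm; growth was expressed as a percentage of untreated control.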

SF-295 = assay: Cytotoxicity against human SF295 cells assessed as cellular growth at 10 uM after 48 hrs by SRB assay; outline: as §4
NCI-H226 = assay: Antitumor activity against human NCI-H226 cells after 48 hrs by SRB assay; settings: NCI-H226, 48 h; outline: as §3
SK-OV-3 = assay: Antitumor activity against human SKOV3 cells after 48 hrs by SRB assay; settings: SK-OV-3, 48 h; outline: as §2
NCI-H460 = assay: Antitumor activity against human NCI-H460 cells after 48 hrs by SRB assay; settings: NCI-H460, 48 h; outline: as §3
HOP-92 = assay: Antitumor activity against human HOP92 cells after 48 hrs by SRB assay; settings: HOP-92, 48 h; outline: as §3
MCF7 = assay: Antitumor activity against human MCF7 cells after 48 hrs by SRB assay; settings: MCF7, 48 h; outline: as §3
NCI-H522 = assay: Cytotoxicity against human NCI-H522 cells assessed as cellular growth at 10 uM after 48 hrs by SRB assay; outline: as §4
MDA-MB-468 = assay: Antitumor activity against human MDA-MB-468 cells after 48 hrs by SRB assay; settings: MDA-MB-468, 48 h; outline: as §3
NCI-H23 = assay: Cytotoxicity against human NCI-H23 cells assessed as cellular growth at 10 uM after 48 hrs by SRB assay; outline: as §4
OVCAR-3 [3] = assay: Cytotoxicity against human OVCAR3 cells assessed as cellular growth at 10 uM after 48 hrs by SRB assay; outline: as §4
MDA-MB-435 = assay: Antitumor activity against human MDA-MB-435 cells after 48 hrs by SRB assay; settings: MDA-MB-435, 48 h; outline: as §3
HL-60(TB) = assay: Cytotoxicity against human HL-60(TB) cells assessed as cellular growth at 10 uM after 48 hrs by SRB assay
BT-549 = assay: Cytotoxicity against human BT549 cells assessed as cellular growth at 10 uM after 48 hrs by SRB assay; outline: as §1
HCT-116 = assay: Antitumor activity against human HCT116 cells after 48 hrs by SRB assay; settings: HCT-116, 48 h; outline: as §3
OVCAR-3 [4] = assay: Antitumor activity against human OVCAR3 cells after 48 hrs by SRB assay; settings: OVCAR-3, 48 h; outline: as §3
CAKI-1 = assay: Cytotoxicity against human Caki1 cells assessed as cellular growth at 10 uM after 48 hrs by SRB assay; outline: as §1
[5] = read-out: LC50 (the source's name)
[6] = read-out: pLC50 (the source's name) (converted)

COc1ccc(/C(=C2/O[C@@H]([C@H]3COC(C)(C)O3)[C@H]3OC(C)(C)O[C@@H]23)c2cc(OC)c(OC)c(OC)c2)cc1O
Activity (HOP-62): 48.49% | GI50 (SK-MEL-2): 57.9 µM | TGI (SK-MEL-2): > 100 µM | CC50 (SK-MEL-2; [5]): > 100 µM | GI50 (K562; read-out: GI50): 3.22 µM | CC50 (K562; [5]): > 100 µM | TGI (K562; read-out: TGI): > 100 µM | GI50 (K562; read-out: pGI50 (converted)): 3.24 µM | CC50 (K562; [6]): > 100 µM | TGI (K562; read-out: pTGI): > 100 µM | Activity (M14): 7.95% | LC50 (concentration killing 50% of cells relative to time zero) (SF-268 [1]): > 100 µM | GI50 (SF-268 [1]; read-out: GI50): 6.95 µM | TGI (SF-268 [1]; read-out: TGI): 31.4 µM | GI50 (SF-268 [1]; read-out: pGI50 (converted)): 6.92 µM | CC50 (SF-268 [1]; [6]): > 100 µM | TGI (SF-268 [1]; read-out: pTGI (converted)): 31.6 µM | GI50 (SN12C; read-out: GI50): 5.82 µM | CC50 (SN12C; [5]): > 100 µM | TGI (SN12C; read-out: TGI): > 100 µM | GI50 (SN12C; read-out: pGI50 (converted)): 5.62 µM | CC50 (SN12C; [6]): > 100 µM | TGI (SN12C; read-out: pTGI): > 100 µM | Activity (SF-268 [2]): 36.3% | Activity (SF-295): 85.23% | GI50 (NCI-H226; read-out: GI50): 2.59 µM | CC50 (NCI-H226; [5]): > 100 µM | TGI (NCI-H226; read-out: TGI): > 100 µM | GI50 (NCI-H226; read-out: pGI50 (converted)): 25.7 µM | CC50 (NCI-H226; [6]): > 100 µM | TGI (NCI-H226; read-out: pTGI (converted)): > 100 µM | GI50 (SK-OV-3; read-out: GI50): 4.11 µM | CC50 (SK-OV-3; [5]): > 100 µM | TGI (SK-OV-3; read-out: TGI): 3.85 µM | GI50 (SK-OV-3; read-out: pGI50 (converted)): 4.68 µM | CC50 (SK-OV-3; [6]): > 100 µM | TGI (SK-OV-3; read-out: pTGI (converted)): 18.6 µM | GI50 (NCI-H460; read-out: GI50): 4.31 µM | CC50 (NCI-H460; [5]): > 100 µM | TGI (NCI-H460; read-out: TGI): > 100 µM | GI50 (NCI-H460; read-out: pGI50 (converted)): 4.27 µM | CC50 (NCI-H460; [6]): > 100 µM | TGI (NCI-H460; read-out: pTGI): > 100 µM | GI50 (HOP-92): 5.45 µM | TGI (HOP-92): 31.8 µM | CC50 (HOP-92; [5]): > 100 µM | GI50 (MCF7; read-out: GI50): 3.76 µM | CC50 (MCF7; [5]): > 100 µM | TGI (MCF7; read-out: TGI): > 100 µM | GI50 (MCF7; read-out: pGI50 (converted)): 3.8 µM | CC50 (MCF7; [6]): > 100 µM | TGI (MCF7; read-out: pTGI (converted)): > 100 µM | Activity (NCI-H522): 43.38% | GI50 (MDA-MB-468; read-out: GI50): 1.45 µM | CC50 (MDA-MB-468; [5]): 80.6 µM | TGI (MDA-MB-468; read-out: TGI): 34.1 µM | GI50 (MDA-MB-468; read-out: pGI50 (converted)): 14.5 µM | CC50 (MDA-MB-468; [6]): > 100 µM | TGI (MDA-MB-468; read-out: pTGI (converted)): 33.9 µM | Activity (NCI-H23): 72.29% | Activity (OVCAR-3 [3]): 48% | GI50 (MDA-MB-435): 1480 nM | TGI (MDA-MB-435): 3.7 µM | CC50 (MDA-MB-435; [5]): > 100 µM | Activity (HL-60(TB)): 20.71% | Activity (BT-549): 57.66% | GI50 (HCT-116): 4.14 µM | LC50 (concentration giving 50% net cell kill) (HCT-116): > 100 µM | TGI (HCT-116): > 100 µM | GI50 (OVCAR-3 [4]): 2380 nM | TGI (OVCAR-3 [4]): 5.34 µM | CC50 (OVCAR-3 [4]; [5]): 22.9 µM | Activity (CAKI-1): 93.05%

Reference: ChEMBL document CHEMBL1828575, “Design, synthesis and antiproliferative activities of biarylolefins based on polyhydroxylated and carbohydrate scaffolds” (Eur J Med Chem, 2011)
